In assay [1] the test system is Jurkat. As to the kind of experiment: Immunosuppressive activity in human Jurkat T cells assessed as inhibition of IL-2 transcription. In kind it is functional, cell-based.
The subject of assay [2] is Jurkat. The experiment in a line: Antiproliferative activity against human Jurkat T cells up to 10^4 nM after 72 hrs by MTT assay. In kind it is functional, cell-based. The procedure, abridged: (§1)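 HeLa and SK-MEL2 grown in DMEM, Jurkat in RPMI 1640, each with 10% FBS and penicillin-streptomycin, at 37 °C and 5% CO2. Adherent cells seeded at 2000/well and left to recover overnight; Jurkat seeded at 5000/well with no recovery. Compound added in DMSO (0.1% final), then 72 h incubation and MTT readout.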

Assay [3] deals with SK-MEL-2. As to the kind of experiment: Antiproliferative activity against human SK-MEL-2 cells up to 10^4 nM after 72 hrs by MTT assay in presence of 10% FBS. It counts as functional, cell-based. The essentials:
as §1
On the technique in general: Formazan colour is commonly taken as a measure of viable cells.

Assay [4] has as its system HeLa. The experiment in a line: Antiproliferative activity against human HeLa cells up to 500 nM after 72 hrs by MTT assay. It counts as functional, cell-based. The procedure, abridged: as §1
For assay [5], the species on record is Oryctolagus cuniculus. As to the kind of experiment: Inhibition of cap-independent HCV-IRES-induced translation in rabbit reticulocyte lysate at 500 nM after 1.5 hrs by luciferase reporter gene assay. In kind it is functional. The essentials: (§2)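 Capped bicistronic reporter mRNA: cap-dependent firefly luciferase first cistron, HCV IRES-driven Renilla second cistron. Transcribed in vitro with SP6 from the BamHI-linearised plasmid. 200 ng RNA translated in rabbit reticulocyte lysate with 70 mM KCl, 2 mM DTT, RNasin and compound in DMSO (5% v/v final), 30 °C for 1.5 h. Dual luciferase readout. Duplicates, 4 independent assays, mean IC50 by curve fit.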
Background: A reporter such as luciferase makes a cellular process visible.

Assay [6] deals with RKO. The experiment in a line: Antiproliferative activity against human RKO cells assessed as DNA synthesis level after 24 hrs by thymidine incorporation assay. In kind it is functional, cell-based. The procedure, abridged: (§3)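 Cells kept at 37 °C, 5% CO2 with penicillin-streptomycin and 10% FBS. Adherent lines seeded at 2000 cells/well and left to recover overnight; Jurkat seeded at 5000 cells/well with no recovery period. Compound added in DMSO (0.1% final, vehicle-only control) at 0.001–100 nM over 10 wells. DNA synthesis read out after 24 h. Mean IC50 from at least 3 independent assays.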
In general terms: Uptake of a labelled nucleoside into DNA is a usual measure of proliferation.

Assay [7] has as its system HeLa. The experiment in a line: Antiproliferative activity against human HeLa cells assessed as DNA synthesis level after 24 hrs by thymidine incorporation assay. In kind it is functional, cell-based. The essentials: as §3
Assay [8] deals with HaCaT. As to the kind of experiment: Antiproliferative activity against human HaCaT cells assessed as DNA synthesis level after 24 hrs by thymidine incorporation assay. It counts as functional, cell-based. The essentials: as §3
Assay [9] can be described thus: Antiproliferative activity against BAEC assessed as DNA synthesis level after 24 hrs by thymidine incorporation assay. To be noted: Bos taurus. The essentials: as §3
Assay [10] is described as follows: Antiproliferative activity against human Jurkat T cells after 72 hrs by MTT assay. In kind it is functional, cell-based. The procedure, abridged:
as §1

For assay [11], the system named is SK-MEL-2. The experiment in a line: Antiproliferative activity against human SK-MEL-2 cells after 72 hrs by MTT assay in presence of 10% FBS. In kind it is functional, cell-based. Particulars: SK-MEL-2, 72 h. The essentials:
as §1

The species named for assay [12] is Oryctolagus cuniculus. The experiment in a line: Binding affinity to eIF4A1/2 in rabbit reticulocyte lysate assessed as inhibition of cap-dependent translation up to 500 nM after 1.5 hrs by dual luciferase reporter gene assay. The essentials:
as §2

Assay [13] relates to HeLa. As to the kind of experiment: Antiproliferative activity against human HeLa cells after 72 hrs by MTT assay. In kind it is functional, cell-based. The essentials:
as §1

A short description of assay [14]: Binding affinity to eIF4A1/2 in rabbit reticulocyte lysate assessed as inhibition of cap-dependent translation after 1.5 hrs by dual luciferase reporter gene assay. Details: species or system Oryctolagus cuniculus. The essentials:
as §2

The nature of assay [15]: Antiproliferative activity against human Jurkat T cells assessed as DNA synthesis level after 24 hrs by thymidine incorporation assay. In kind it is functional, cell-based. The essentials:
as §3

Activity calls are given as the source filed them. No cut-off for these calls is given here.

What is called IC50 is the concentration needed to halve the response being measured. As for `COCCC/C=C/C(C)=C/[C@@H]1Cc2nc(cs2)[C@@H](C)C[C@@H](NC(=O)OC(C)(C)C)CC(=O)O[C@@H](C)C/C(C)=C/C=C\C(=O)O1`, the concentration for half-maximal inhibition (IC50) in assay [1] was above 1000 nM.

Consider `CC(/C=C/C(C)=C/[C@@H]1Cc2nc(cs2)CCCCC(=O)O[C@@H](C)C/C(C)=C/C#CC(=O)O1)=C\CN1CCCC1`, for which the result in assay [2], in [3] and in [4] was inactive.

As for `COC/C=C/C=C/C(C)=C/[C@@H]1Cc2nc(cs2)CCCCC(=O)O[C@@H](C)C/C(C)=C/C#CC(=O)O1`, the outcome in assay [2], in assay [3] and in assay [4] was inactive. Moreover, in [5], the inhibition entry is “inactive”.

Consider `CC(/C=C/CCCO)=C\[C@@H]1Cc2nc(cs2)[C@@H](C)C[C@@H](NC(=O)OC(C)(C)C)CC(=O)O[C@@H](C)C/C(C)=C/C#CC(=O)O1`, for which the half-maximal inhibitory concentration (IC50) was above 100 nM in [6]; above 100 nM in assay [7]; 340 nM in assay [1]; above 100 nM in [8]; above 20 nM in assay [9].

For `C/C(Br)=C\[C@@H]1Cc2nc(cs2)CCCCC(=O)O[C@@H](C)C/C(C)=C/C=CC(=O)O1`, the result in assay [2], in assay [3] and in assay [4] was inactive.

For the compound `COCCC/C=C/C(C)=C/[C@@H]1Cc2nc(cs2)CCCCC(=O)O[C@@H](C)C/C(C)=C/C#CC(=O)O1`, the inhibition entry in assay [5] is “inactive”. In addition, the result in assay [3] and in assay [4] was inactive. The same compound returned an IC50 in assay [10] above 10000 nM.

On to `CC(/C=C/CCCO)=C\[C@@H]1Cc2nc(cs2)[C@@H](C)C[C@@H](NC(=O)OC(C)(C)C)CC(=O)O[C@@H](C)C/C(C)=C/C=C\C(=O)O1`, for which the IC50 in assay [1] is above 1000 nM.

Regarding `COC/C=C/C=C/C(C)=C/[C@@H]1Cc2nc(cs2)CCCCC(=O)O[C@@H](C)C/C(C)=C/C=C\C(=O)O1`, the outcome in assay [2] and in assay [4] was inactive. The concentration for half-maximal inhibition (IC50) in assay [11] was above 5000 nM. Moreover, the inhibition entry in assay [5] and in assay [12] was “inactive” each time.

For `CC(/C=C/C=C/CO)=C\[C@@H]1Cc2nc(cs2)CCCCC(=O)O[C@@H](C)C/C(C)=C/C=C\C(=O)O1`, the IC50 in assay [13] is above 5000 nM; in assay [11] it was above 5000 nM; in assay [10] it was above 10000 nM; in assay [14], above 500 nM. Besides, in assay [5], the inhibition result was “inactive”.

Turning to `CC(/C=C/C(C)=C/[C@@H]1Cc2nc(cs2)CCCCC(=O)O[C@@H](C)C/C(C)=C/C#CC(=O)O1)=C\CN1CCOCC1`, the outcome in assay [2] and in assay [4] was inactive. Besides, the IC50 in [11] was above 5000 nM. Besides, the inhibition result in assay [5] is “inactive”.

As to `COCCC/C=C/C(C)=C/[C@@H]1Cc2nc(cs2)[C@@H](C)C[C@@H](NC(=O)OC(C)(C)C)CC(=O)O[C@@H](C)C/C(C)=C/C#CC(=O)O1`, the IC50 in assay [6] was above 100 nM; in [7], above 100 nM; in assay [1] it was 55 nM; in [8] it was above 100 nM; in [9] it was above 20 nM.

As to `COCCC/C=C/C(C)=C/[C@@H]1Cc2nc(cs2)CCCCC(=O)O[C@@H](C)C/C(C)=C/C=C\C(=O)O1`, the outcome in assay [2], in [3] and in [4] was inactive. For the same compound, the inhibition result in assay [5] and in assay [12] was “inactive” each time.

As for `CC(/C=C/CCCN(C)C)=C\[C@@H]1Cc2nc(cs2)[C@@H](C)C[C@@H](NC(=O)OC(C)(C)C)CC(=O)O[C@@H](C)C/C(C)=C/C=C\C(=O)O1`, the IC50 in assay [1] is 330 nM; in assay [8] it was above 100 nM; in [9], above 20 nM.

Regarding `CC(/C=C/C(C)=C/[C@@H]1Cc2nc(cs2)[C@@H](C)C[C@@H](NC(=O)C(F)(F)F)CC(=O)O[C@@H](C)C/C(C)=C/C=C\C(=O)O1)=C\CN(C)C`, the half-inhibitory concentration (IC50) in assay [6] is above 100 nM; in assay [7], above 100 nM; in assay [1] it was 300 nM; in [8], above 100 nM.

Take `CC(/C=C/C=C/CO)=C\[C@@H]1Cc2nc(cs2)CCCCC(=O)O[C@@H](C)C/C(C)=C/C#CC(=O)O1`: the result in [2], in assay [3] and in [4] was inactive. Besides, in assay [5], the inhibition entry is “inactive”.

Regarding `CC(/C=C/CCCO)=C\[C@@H]1Cc2nc(cs2)CCCCC(=O)O[C@@H](C)C/C(C)=C/C=C\C(=O)O1`, the IC50 in assay [11] and in assay [10] was above 5000 nM in each case. Moreover, the inhibition entry in assay [5] and in assay [12] was “inactive” each time. Further, the result in assay [4] was inactive.

As for `CC(/C=C/C(C)=C/[C@@H]1Cc2nc(cs2)CCCCC(=O)O[C@@H](C)C/C(C)=C/C#CC(=O)O1)=C\CN(C)C`, the result in assay [2], in assay [3] and in [4] was inactive. The inhibition result in [5] and in [12] was “inactive” in each case.

`CC(/C=C/C(C)=C/[C@@H]1Cc2nc(cs2)[C@@H](C)C[C@@H](NC(=O)c2ccccc2)CC(=O)O[C@@H](C)C/C(C)=C/C=C\C(=O)O1)=C\CN(C)C`: the IC50 was determined as 4.2 nM in assay [6]; 16.1 nM in assay [7]; 15 nM in assay [1]; 3.4 nM in assay [8]; 12.8 nM in assay [9]; 11.6 nM in assay [15].

As to `CC(/C=C/C(C)=C/[C@@H]1Cc2nc(cs2)[C@@H](C)C[C@@H](N)CC(=O)O[C@@H](C)C/C(C)=C/C=C\C(=O)O1)=C\CN(C)C` [PATEAMINE A], the IC50 in assay [6] stood at 0.38 nM; in assay [7] it was 0.72 nM; in [1] it was 4 nM; in assay [8] it was 0.42 nM; in assay [9] it was 0.5 nM; in [15] it was 0.6 nM.

With `C/C(Br)=C\[C@@H]1Cc2nc(cs2)CCCCC(=O)O[C@@H](C)C/C(C)=C/C#CC(=O)O1`, the result in assay [2], in assay [3] and in [4] was inactive. Further, in assay [5], the inhibition result was “inactive”.

In the case of `CC(Br)=C[C@@H]1Cc2nc(cs2)CCCCC(=O)O[C@@H](C)C/C(C)=C/C=C\C(=O)O1`, the concentration for half-maximal inhibition (IC50) in [11] and in assay [10] was above 10000 nM in each case. The inhibition result in assay [5] and in [12] was “inactive” each time. Besides, the result in assay [4] was inactive.

`CC(/C=C/CCCO)=C\[C@@H]1Cc2nc(cs2)CCCCC(=O)O[C@@H](C)C/C(C)=C/C#CC(=O)O1`: the result in [2], in assay [3] and in [4] was inactive. For the same compound, the inhibition result in [5] is “inactive”.

These data come from ChEMBL document CHEMBL3124904, “Second-generation derivatives of the eukaryotic translation initiation inhibitor pateamine A targeting eIF4A as potential anticancer agents” (Bioorg Med Chem, 2014).
